Reference: PubChem BioAssay
The source made the active and inactive calls.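 How the source made its calls, unless noted: active means viability loss from added drug above about 55%, and viability with drug at most 40%, in both replicates (limit read from the data, passing the limit was not always enough); inconclusive means both conditions met in only one replicate; inactive means neither replicate meets both conditions.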

Assays:
[1] = Her2 expression decrease, cell viability multiplex – SKBR3 breast tumor cells, AlphaScreen, ATP viability, primary screen (AID 461;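 active means Her2 level under about 52% in both replicate screens, with viability over 70% of control, limit read from the data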;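 on Her2 level: lower value means less Her2 protein in the cells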;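 on viability: percent of carrier control wells set as 100% viability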); details: SKBR3 Her2 protein level, 18-24 h, measured here: SKBR3 viability, ATP luminescence, at 10 µM
[2] = molecular target: Receptor tyrosine-protein kinase erbB-2 (Homo sapiens) (UniProt P04626); experiment: as above; details: 18-24 h, at 10 µM, stronger effect = lower value
Receptor tyrosine-protein kinase erbB-2 (Homo sapiens), sequence (P04626 whole entry, looked up): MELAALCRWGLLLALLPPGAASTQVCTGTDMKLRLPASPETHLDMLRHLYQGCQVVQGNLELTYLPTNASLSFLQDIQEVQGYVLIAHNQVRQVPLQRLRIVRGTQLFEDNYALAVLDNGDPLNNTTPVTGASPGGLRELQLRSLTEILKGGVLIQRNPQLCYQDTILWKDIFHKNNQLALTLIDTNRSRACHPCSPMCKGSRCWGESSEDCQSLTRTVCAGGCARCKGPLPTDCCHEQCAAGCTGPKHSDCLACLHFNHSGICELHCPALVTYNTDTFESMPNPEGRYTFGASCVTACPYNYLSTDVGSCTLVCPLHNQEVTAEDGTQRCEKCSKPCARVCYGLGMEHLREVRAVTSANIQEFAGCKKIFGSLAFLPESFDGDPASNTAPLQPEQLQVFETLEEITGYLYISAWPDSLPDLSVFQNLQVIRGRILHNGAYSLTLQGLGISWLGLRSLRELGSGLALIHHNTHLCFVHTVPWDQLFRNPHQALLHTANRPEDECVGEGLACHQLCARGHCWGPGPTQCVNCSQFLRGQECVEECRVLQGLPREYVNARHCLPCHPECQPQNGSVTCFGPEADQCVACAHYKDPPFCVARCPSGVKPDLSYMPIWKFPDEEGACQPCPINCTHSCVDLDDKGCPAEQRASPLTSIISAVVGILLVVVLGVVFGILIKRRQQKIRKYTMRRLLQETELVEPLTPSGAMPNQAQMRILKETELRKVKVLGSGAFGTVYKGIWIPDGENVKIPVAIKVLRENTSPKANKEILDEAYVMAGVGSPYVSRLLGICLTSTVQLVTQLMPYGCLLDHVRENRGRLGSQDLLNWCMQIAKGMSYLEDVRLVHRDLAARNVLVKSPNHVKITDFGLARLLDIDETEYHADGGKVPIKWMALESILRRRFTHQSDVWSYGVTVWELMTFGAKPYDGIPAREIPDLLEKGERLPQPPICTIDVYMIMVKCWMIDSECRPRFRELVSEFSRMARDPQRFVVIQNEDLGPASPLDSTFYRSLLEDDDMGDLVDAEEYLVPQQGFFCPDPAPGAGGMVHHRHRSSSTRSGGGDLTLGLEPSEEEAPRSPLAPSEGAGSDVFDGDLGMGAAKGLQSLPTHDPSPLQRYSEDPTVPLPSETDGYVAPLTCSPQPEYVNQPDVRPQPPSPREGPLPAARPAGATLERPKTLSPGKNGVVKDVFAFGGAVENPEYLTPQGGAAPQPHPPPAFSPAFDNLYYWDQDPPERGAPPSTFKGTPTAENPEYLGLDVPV

[3] = reduced viability of SK-BR-3 breast cancer cells – cell-based, 24 h, human, pilot screen (AID 572;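 active means viability at or below 10% of carrier control in both of two separate runs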;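 further: compound exposure lasted between 18 and 24 h rather than exactly 24 h; 100% = carrier-treated control wells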); details: SK-BR-3 viability, CellTiter-Glo luminescence, at 10 µM, stronger effect = lower value
[4] = HUVEC growth inhibition – cell-based, human, primary screen (AID 575;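 active means viability at or below 30% in both replicate assays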;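 further: 100% = median of untreated cell wells with 0.1% DMSO on each plate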); details: HUVEC proliferation, CellTiter-Glo luminescence, 72 h; at 10 µM; stronger effect = lower value
Procedure, shortened: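 Timing: 72 h treatment at 37 °C; material: HUVEC primary cells; technique: CellTiter-Glo luminescence measuring cellular ATP; controls: vehicle and MePR control wells; measure: percent of median DMSO-control luminescence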

[5] = H69AR cell proliferation blockers – human, duplicate replicates, primary screen (AID 580;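 active means viability at or under a set limit in both replicates, limit being median viability minus 3 SD, cut at about 48% in these data, passing the limit was not always enough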;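 further: 100% = mean luminescence of untreated wells and 0% = no signal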); details: H69AR lung tumor cells viability, ATP luminescence, 72 h; at 10 µM; stronger effect = lower value
[6] = MRP1 drug-resistance reversers in H69AR cells – cell-based, doxorubicin co-treatment, pilot screen (AID 601); details: CellTiter-Glo, 72 h, at 10 µM; for differential viability (reversal): stronger effect = higher value
[7] = yeast transport mutant growth inhibition pilot in 384-well plates, post-Golgi transport modulator project (AID 636; in the data active means inhibition above about 31%); details: absorbance 615 nm, about 18 h, stronger effect = higher value
[8] = growth suppression of yeast trafficking mutant, preliminary HTS, modulators of trafficking downstream of Golgi apparatus project, 1536-format plate, OD 615 nm (AID 637; in the data active means inhibition above about 30%); details: yeast transport mutant growth, absorbance 615 nm, 18 h; stronger effect = higher value
[9] = H69AR cells + 2 uM doxorubicin, measured here: viability with 2 uM doxorubicin, stronger effect = lower value
[10] = H69AR cells, compound alone cytotoxicity

| Structure (SMILES) | viability [1] [%] | Her2 level [2] | viability [3] | viability [4] | viability [5] | differential viability (reversal) ([6]; H69AR cells + 2 uM doxorubicin) | viability [6, 9] [%] | viability [6, 10] [%] | inhibition [7] | inhibition [8] |
| --- | --- | --- | --- | --- | --- | --- | --- | --- | --- | --- |
| O=C(Cn1ccc2ccccc2c1=O)NCCC(=O)N1CCN(C2CCCCC2)CC1 | 99.5 | 86.5% (inactive) | 99.5% (inactive) | 96.6% (inactive) | 104% (inactive) | 22.2% (inactive) | 81.7 | 104 | -3.2% (inactive) | 2.13% (inactive) |
| COCCn1nnnc1C(c1cc2cc(C)cc(C)c2[nH]c1=O)N1CCN(c2ccccc2F)CC1 (stereo not given) | 102 | 81.5% (inactive) | 102% (inactive) | 78.4% (inactive) | 80.9% (inactive) | -5.39% (inactive) | 86.3 | 80.9 | -4% (inactive) | 1.8% (inactive) |
| O=C(NCc1cccs1)C1CC(c2ccccc2O)=NO1 (stereo not given) | 74 | 78.5% (inactive) | 74% (inactive) | 63.4% (inactive) | 104% (inactive) | 16.5% (inactive) | 87.3 | 104 | -3.73% (inactive) | -0.33% (inactive) |
| N/C(Cn1nnc(-c2ccccc2)n1)=N\O | 97 | 87.5% (inactive) | 97% (inactive) | 112% (inactive) | 107% (inactive) | 11% (inactive) | 96.3 | 107 | -2.5% (inactive) | -5.08% (inactive) |
| CCOC(=O)n1c(SCC(=O)N(CC)CC)nc2ccccc21 | 118 | 97.5% (inactive) | 118% (inactive) | 105% (inactive) | 101% (inactive) | 15.7% (inactive) | 85.7 | 101 | -3.51% (inactive) | 1.11% (inactive) |
| CCOC(=O)N1CCN(C(=O)CN(C)S(=O)(=O)c2ccc(OC)c(OC)c2)CC1 | 100 | 94.5% (inactive) | 100% (inactive) | 104% (inactive) | 91.5% (inactive) | 3.21% (inactive) | 88.3 | 91.5 | -6.84% (inactive) | 1.97% (inactive) |
| Cc1cccc(-n2ncc3c(N)ncnc32)c1 | 94.5 | 83.5% (inactive) | 94.5% (inactive) | 51.3% (inactive) | 98.3% (inactive) | 17.7% (inactive) | 80.6 | 98.3 | -4.67% (inactive) | -1.31% (inactive) |
| COc1ccccc1-c1coc2c(CN3CCN(CCO)CC3)c(O)ccc2c1=O | 87.5 | 93.5% (inactive) | 87.5% (inactive) | 94.5% (inactive) | 106% (inactive) | 18.9% (inactive) | 87.5 | 106 | -4.27% (inactive) | 0.65% (inactive) |
| CCn1c(SCC(=O)N2c3ccccc3CCc3ccccc32)nc2c1c(=O)n(C)c(=O)n2C | 87.5 | 107% (inactive) | 87.5% (inactive) | 92.5% (inactive) | 94.3% (inactive) | -1.58% (inactive) | 95.8 | 94.3 | -1.51% (inactive) | -6.98% (inactive) |
| CN(C)S(=O)(=O)c1ccc(C(=O)N2CCCC2c2nc3ccccc3s2)cc1 (stereo not given) | 98 | 127% (inactive) | 98% (inactive) | 91.1% (inactive) | 94.9% (inactive) | 1.97% (inactive) | 92.9 | 94.9 | -1.49% (inactive) | 3.93% (inactive) |
| O=C(CN1C(=O)COCC1=O)N1CCOCC1 | 91 | 86.5% (inactive) | 91% (inactive) | 104% (inactive) | 96.9% (inactive) | -0.64% (inactive) | 97.5 | 96.9 | 0.26% (inactive) | 0% (inactive) |
| Cc1ccc2occ(CN3CCN(c4ccccc4)CC3)c(=O)c2c1 | 104 | 104% (inactive) | 104% (inactive) | 89% (inactive) | 87.5% (inactive) | -6.67% (inactive) | 94.2 | 87.5 | -1.04% (inactive) | -3.77% (inactive) |
| CCOC(=O)c1c(N)nn(C(=O)C(C)C)c1-c1ccccc1 | 97 | 119% (inactive) | 97% (inactive) | 82.5% (inactive) | 109% (inactive) | 15% (inactive) | 94 | 109 | -5.95% (inactive) | -9.34% (inactive) |
| COc1ccccc1N(C)S(=O)(=O)c1ccc(C(=O)NC2=NCCS2)cc1 | 104 | 95% (inactive) | 104% (inactive) | 85.8% (inactive) | 96.2% (inactive) | -3.23% (inactive) | 99.5 | 96.2 | 0% (inactive) | -5.4% (inactive) |
| COc1cc(CN2CCSCC2)cc(OC)c1OC | 89.5 | 150% (inactive) | 89.5% (inactive) | 88.8% (inactive) | 109% (inactive) | 21% (inactive) | 87.7 | 109 | -0.65% (inactive) | -1.83% (inactive) |
| Cc1ccc(CNC(=O)C2CCN(S(=O)(=O)c3cccs3)CC2)o1 | 138 | 87% (inactive) | 138% (inactive) | 89.5% (inactive) | 81% (inactive) | 6.39% (inactive) | 74.6 | 81 | -4.68% (inactive) | 4.76% (inactive) |
